Results filed as inconclusive are left out. Activity calls are given as the source filed them.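 Rule for the calls, unless noted: active = inhibition over a set limit, the all-compound mean plus 3 SD, in both replicate runs; inconclusive = over that limit in just one replicate run; inactive = at or under that limit in both runs.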 Non-standard residues stand in square brackets, D forms with d. Residues, ends and D or L forms follow the SMILES beside them. ξ: configuration not given here. *: point of attachment. Cbz = O=C(OCc1ccccc1)*; ξV = CC(C)C(N)C(=O)O; OtBu = CC(C)(C)O*
Assays:
[1] = S. cerevisiae growth inhibition in permissive medium (OD615), pilot counter-assay for S. cerevisiae lifespan shortening project, permissive growth control (AID 705;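 active = growth inhibition above 25% in both replicates, a cutoff set 3 SD above the mean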); conditions: OD615, 24 h, at 10 µM, active compounds read high
In short: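 System: Engineered DeaD yeast | Buffer or medium: SC raffinose/galactose permissive medium | Doses: 10 µM single dose, 0.25% DMSO | Times: 24 h exposure, 30 °C | Measured by: OD615 turbidity read | Read-out: Yeast growth inhibition indicated by reduced 24 h OD615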

[2] = S. cerevisiae growth inhibition in restrictive medium, OD615, pilot screen, restrictive growth control, yeast lifespan reduction project (AID 706;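 active = growth inhibition above a set limit, 3 SD over mean compound inhibition, in both replicates, cut at about 43% in these data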;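 note: modified DeaD lifespan yeast strain shifted to restrictive glucose medium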); conditions: OD615, 48 h, at 10 µM, active compounds read high
In short: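 Assay system: engineered S. cerevisiae DeaD strain; Buffer or medium: CSMM-D glucose medium; Dosing: 10 µM compound, 0.25% DMSO; Times: cell pre-growth 4 h, compound exposure 48 h, 30 °C; Detection: absorbance (optical density) measured at 615 nm.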

[3] = doxorubicin toxicity protection in MRP-1 cells – H69AR cells, CellTiter-Glo, duplicate, MRP-1 activator project, pilot screen (AID 807;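 active = viability increase at or above a cutoff of the median across tested compounds plus 3 SD, cut at about 8.5% in these data, passing the limit was not always enough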;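 note: compound pretreatment 18-22 h then 72 h combined with doxorubicin; 0% = doxorubicin alone and 100% = vehicle without doxorubicin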); conditions: H69AR viability with doxorubicin, CellTiter-Glo luminescence; at 10 µM; active compounds read high
[4] = viability of HCT116 without oncogenic beta-catenin – human colon tumor cells, pilot screen (AID 823;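 active = cell viability at or below a set limit in both duplicate runs, the limit being the all-compound median minus 4 SD, cut at about 23% in these data, passing the limit was not always enough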;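 note: 0% = wells killed by 20 µM Hyamine and 100% = untreated DMSO cell wells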); conditions: HCT116 beta-catenin knockout viability, CellTiter-Glo, 60 h; at 10 µM; active compounds read low
[5] = viability of PTEN-null HCT116 cells – cell-based, HCT116 clonal line, CellTiter-Glo, pilot screen (AID 824;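 active = viability at or below 27.92% in each of two runs, the all-compound median minus 4 SD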;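 note: 0% = 20 µM Hyamine control and 100% = vehicle cell control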); conditions: HCT116 PTEN-deleted viability, 60 h, at 10 µM, active compounds read low
[6] = RAM pathway blockade in budding yeast – dse1pr::URA3 reporter, 5-FOA selection, pilot screen (AID 869);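 note: 0% = DMSO wells with no growth and 100% = 10 µM 1-NA-PP1 with full growth; RAM network block rescues cells from 5-FOA so hits raise OD615 growth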; conditions: S. cerevisiae dse1pr::URA3 5-FOA growth, OD615, 2 d; at 10 µM; active compounds read high; strain carries analog-sensitive mutant Cbk1 kinase
[7] = RAM signaling pathway blockade in yeast – S. cerevisiae, Pdr1DBD-CYC8 efflux-inhibited sensitized strain, primary screen (AID 1298;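 active = RAM network inhibition above 8.4% in each of two replicates, 3 SD over the compound average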;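 note: 0% = DMSO untreated cells without growth and 100% = 10 µM 1-NA-PP1 full growth; higher means more yeast growth rescued from 5-FOA killing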); conditions: S. cerevisiae cbk1-as DSE1-URA3 strain, 5-FOA growth OD615, 2 d; at 50 µM; active compounds read high

COc1ccc(CN2CCN(c3ncccn3)CC2)c(OC)c1
inactive: growth inhibition [1] -0.81% | growth inhibition [2] 3.13% | viability increase [3] -1.8% | viability [4] 94.5% | viability [5] 89.3% | inhibition [6] 1.24% | RAM network inhibition [7] 6.9%

CCOC(=O)N1CCC(NC(=O)CSCc2nc(-c3sccc3C)oc2C)CC1
inactive: growth inhibition [1] -9.01% | growth inhibition [2] -10.5% | viability increase [3] -1.24% | viability [4] 90% | viability [5] 83.5% | inhibition [6] 1.34% | RAM network inhibition [7] 6.2%

CCNc1cc2oc(=O)c(CN3CCOCC3)c(C)c2cc1C
inactive: growth inhibition [1] 4.16% | growth inhibition [2] 6.97% | viability increase [3] -1.46% | viability [4] 91% | viability [5] 94.5% | inhibition [6] 2.04% | RAM network inhibition [7] 0.2%

COc1ccc(C(CNC(=O)C2CC(=O)N(Cc3ccc(C)cc3)C2)N(C)C)cc1 (configuration not stated)
inactive: growth inhibition [1] -1.76% | growth inhibition [2] -7.34% | viability increase [3] -0.21% | viability [4] 96% | viability [5] 95.7% | inhibition [6] 1.3% | RAM network inhibition [7] 1.64%

CCN(CC)CCN1C(=O)c2ccccc2NC1c1cccc(F)c1 (configuration not stated)
inactive: growth inhibition [1] -8.46% | growth inhibition [2] 1.83% | viability increase [3] -2.21% | viability [4] 84.4% | viability [5] 91.4% | inhibition [6] 0.75% | RAM network inhibition [7] 8.87%

C=CCn1c(SCC(=C)C)nc2c1c(=O)[nH]c(=O)n2C
inactive: growth inhibition [1] -14.8% | growth inhibition [2] -25.6% | viability increase [3] -0.41% | viability [4] 109% | viability [5] 97% | inhibition [6] -0.415% | RAM network inhibition [7] 1.55%

Clc1ccc(C2CC(c3cccs3)n3ncnc3N2)c(Cl)c1 (configuration not stated)
inactive: growth inhibition [1] -5.32% | growth inhibition [2] 17.4% | viability increase [3] -4.06% | viability [4] 78.7% | viability [5] 69.3% | inhibition [6] 2.1% | RAM network inhibition [7] 2.15%

CC(NC(=O)CSc1ncnc2nc[nH]c12)c1ccccc1 (configuration not stated)
inactive: growth inhibition [1] -15.5% | growth inhibition [2] -5.1% | viability increase [3] -0.99% | viability [4] 99.8% | viability [5] 96% | inhibition [6] 0.755% | RAM network inhibition [7] 0.48%

CC1CN(C(c2cccs2)c2sc3ncnn3c2O)CC(C)O1 (configuration not stated)
inactive: growth inhibition [1] -15% | growth inhibition [2] -4.9% | viability increase [3] 0.14% | viability [4] 101% | viability [5] 97.8% | inhibition [6] 2.26% | RAM network inhibition [7] 4.47%

CCOCCCNC(=O)Cn1cc2c(n1)CCCC2
inactive: growth inhibition [1] 3.43% | growth inhibition [2] 1.36% | viability increase [3] -0.46% | viability [4] 105% | viability [5] 98.8% | inhibition [6] 1.91% | RAM network inhibition [7] 1.03%

O=C1CCCN1CC(CN1CCOCC1)Sc1nc2ccccc2c(=O)n1-c1ccccc1 (configuration not stated)
inactive: growth inhibition [1] -2.25% | growth inhibition [2] -6.07% | viability increase [3] -6.36% | viability [4] 92.1% | viability [5] 97.3% | inhibition [6] 1.88% | RAM network inhibition [7] 1.94%

O=C(Nc1cccnc1)C(Cc1ccccc1)n1cccc1 (configuration not stated)
inactive: growth inhibition [1] -15.5% | growth inhibition [2] -13.4% | viability increase [3] -4.93% | viability [4] 102% | viability [5] 91.8% | inhibition [6] 0.44% | RAM network inhibition [7] 4.6%

CCOC(=O)c1cn[nH]c1N
inactive: growth inhibition [1] -3.76% | growth inhibition [2] 10.1% | viability increase [3] 0% | viability [4] 101% | viability [5] 102% | inhibition [6] -0.235% | RAM network inhibition [7] 0.61%

CC1(C)CC2(CC(C)(C)N1)OC(=O)N1CCc3ccccc3C12C (configuration not stated)
inactive: growth inhibition [1] -4.17% | growth inhibition [2] -7.5% | viability increase [3] -1.65% | viability [4] 106% | viability [5] 97.9% | inhibition [6] 2.3% | RAM network inhibition [7] 6.97%

COc1ccc(-n2nc3c(c2NC(=O)c2ccc(Br)cc2)CS(=O)C3)cc1 (configuration not stated)
inactive: growth inhibition [1] -4.15% | growth inhibition [2] 4.82% | viability increase [3] -2.41% | viability [4] 85.3% | viability [5] 91.5% | inhibition [6] 0.805% | RAM network inhibition [7] 2.87%

Nc1c(C(=O)NCc2ccccc2)nnn1Cc1ccccc1
inactive: growth inhibition [1] -6.54% | growth inhibition [2] 4.1% | viability increase [3] 1.95% | viability [4] 99.8% | viability [5] 91.2% | inhibition [6] 1.02% | RAM network inhibition [7] 2.99%

O=C(CCCOc1ccccc1)NCC1CCCO1 (configuration not stated)
inactive: growth inhibition [1] -3.87% | growth inhibition [2] -6.75% | viability increase [3] -2.68% | viability [4] 96.5% | viability [5] 91.5% | inhibition [6] 4.06% | RAM network inhibition [7] 0.83%

c1coc(Cn2c(SCc3nc4ccccc4[nH]3)nnc2-c2cccs2)c1
inactive: growth inhibition [1] 0.98% | growth inhibition [2] 21.3% | viability increase [3] -1.17% | viability [4] 93% | viability [5] 89.8% | inhibition [6] 3.64% | RAM network inhibition [7] 1.24%

COC(=O)CSc1ccc2nnc(-c3ccc(OC)c(OC)c3)n2n1
inactive: growth inhibition [1] -10.3% | growth inhibition [2] -18.4% | viability increase [3] -0.56% | viability [4] 106% | viability [5] 107% | inhibition [6] -0.01% | RAM network inhibition [7] 3.82%

Cc1cc(NS(=O)(=O)c2ccc(NC(=O)Nc3ccccc3)cc2)no1
inactive: growth inhibition [1] 4.26% | growth inhibition [2] -7.87% | viability increase [3] 1.41% | viability [4] 101% | viability [5] 103% | inhibition [6] 1.92% | RAM network inhibition [7] 1.02%

CC1=CC(C)(C)N(C(=O)CSc2nnc(-c3ccccc3)o2)c2ccc(C)cc21
inactive: growth inhibition [1] -10% | growth inhibition [2] 2.73% | viability increase [3] -5.46% | viability [4] 62% | viability [5] 66.2% | inhibition [6] 0.325% | RAM network inhibition [7] 6.03%

CC1CN(C(=O)c2cc3ccccc3oc2=O)CC(C)O1 (configuration not stated)
inactive: growth inhibition [1] 5.08% | growth inhibition [2] -3.64% | viability increase [3] 0.49% | viability [4] 98.4% | viability [5] 103% | inhibition [6] 0.555% | RAM network inhibition [7] 2.33%

c1cnc(N2CCSCC2)nc1
inactive: growth inhibition [1] 2.61% | growth inhibition [2] 2.42% | viability increase [3] -2.73% | viability [4] 104% | viability [5] 101% | inhibition [6] 0.69% | RAM network inhibition [7] 3.1%

CCOC(=O)C1=C(N)OC2=C(C(=O)CCC2)C1c1ccccc1OCC (configuration not stated)
inactive: growth inhibition [1] -3.85% | growth inhibition [2] -4.66% | viability increase [3] -0.08% | viability [4] 100% | viability [5] 103% | inhibition [6] 1.05% | RAM network inhibition [7] 8.68%

COc1cc2c(cc1OC)C(C(=O)NC1CC1)C1c3ccccc3CCN1C2=O (configuration not stated)
inactive: growth inhibition [1] -17.8% | growth inhibition [2] -13.4% | viability increase [3] -1.28% | viability [4] 95.8% | viability [5] 97.3% | inhibition [6] 0.58% | RAM network inhibition [7] 0.1%

CCCNC(=O)NCCc1c(C)[nH]c2ccccc12
inactive: growth inhibition [1] 4.3% | growth inhibition [2] -9.91% | viability increase [3] -3.16% | viability [4] 99.8% | viability [5] 99% | inhibition [6] 1.35% | RAM network inhibition [7] 1.69%

Cc1ccccc1NC(=O)CCN1CCN(Cc2ccccc2)CC1
inactive: growth inhibition [1] -9.43% | growth inhibition [2] 3.58% | viability increase [3] -3.29% | viability [4] 94.8% | viability [5] 89.6% | inhibition [6] 1.85% | RAM network inhibition [7] 5.05%

Cn1c(=O)c2c(nc(NCc3ccccc3)n2C)n(C)c1=O
inactive: growth inhibition [1] -4.99% | growth inhibition [2] -2.69% | viability increase [3] -1.73% | viability [4] 99.6% | viability [5] 95.4% | inhibition [6] 0.45% | RAM network inhibition [7] 1.42%

CCOc1ccc(N(CC(=O)O)S(=O)(=O)c2ccc(OC)c(OC)c2)cc1
inactive: growth inhibition [1] -8.3% | growth inhibition [2] -13.4% | viability increase [3] -0.45% | viability [4] 95.5% | viability [5] 95.3% | inhibition [6] 1.32% | RAM network inhibition [7] 1.05%

CCS(=O)(=O)Nc1ccc(-c2ccc(NS(=O)(=O)CC)c(OC)c2)cc1OC
inactive: growth inhibition [1] -3.19% | growth inhibition [2] -1.95% | viability increase [3] -3.7% | viability [4] 103% | viability [5] 101% | inhibition [6] 2.69% | RAM network inhibition [7] 6.39%

O=C(NCc1cccnc1)c1nnc(Cc2ccc(F)cc2)o1
inactive: growth inhibition [1] 7.17% | growth inhibition [2] 2.65% | viability increase [3] 2.16% | viability [4] 98.4% | viability [5] 103% | inhibition [6] 0.03% | RAM network inhibition [7] 3.62%

CC(C)C(NC(=O)OCc1ccccc1)C(=O)NCC(=O)OC(C)(C)C (configuration not stated) (Cbz-[ξV]-Gly-OtBu)
inactive: growth inhibition [1] -5.84% | growth inhibition [2] -2.87% | viability increase [3] 0.2% | viability [4] 96.6% | viability [5] 95.2% | inhibition [6] 1.82% | RAM network inhibition [7] 3.16%

Cc1cc(=O)oc(C)c1C(=O)N1CCc2c([nH]c3ccccc23)C1C(C)C (configuration not stated)
inactive: growth inhibition [1] 3.99% | growth inhibition [2] 3.98% | viability increase [3] -5% | viability [4] 94.9% | viability [5] 89.4% | inhibition [6] 1.1% | RAM network inhibition [7] 4.47%

COC(=O)c1cc(OC)c(OC)cc1N=CC1=C(O)CC(C)(C)CC1=O
inactive: growth inhibition [1] -14.9% | growth inhibition [2] -8.12% | viability increase [3] -0.98% | viability [4] 99.5% | viability [5] 94.1% | inhibition [6] 1.6% | RAM network inhibition [7] 3.12%

CCNC(=O)CN(Cc1ccccc1)S(=O)(=O)c1ccccc1
inactive: growth inhibition [1] -5.21% | growth inhibition [2] 13.1% | viability increase [3] 0.61% | viability [4] 89.3% | viability [5] 104% | inhibition [6] 0.615% | RAM network inhibition [7] 1.94%

N#Cc1nc(-c2ccccc2F)oc1NCCN1CCOCC1
inactive: growth inhibition [1] -19.2% | growth inhibition [2] -36.8% | viability increase [3] -1.89% | viability [4] 104% | viability [5] 95% | inhibition [6] 1.17% | RAM network inhibition [7] 0.32%

Reference: PubChem BioAssay
